Measured values: the array DNA melting data of Ke et al. (doi:10.1101/2024.01.08.574731)

Experiments:
[1] = folding enthalpy; higher = less favourable; fluorescence melt of hairpins on a sequencing array, two-state fit; settings: sodium 0.088 M
Method in brief: (§1)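 Cy3 fluorescence of library hairpins on a sequenced MiSeq flow cell, with annealed Cy3 and quencher oligos, was imaged in 50 mM Na-HEPES pH 8.0, 25 mM NaCl in 2.5 °C steps up to 60 °C. Signals were normalised to pre-quench Cy3 and to control variants. Melting temperature and folding enthalpy came from bootstrapped two-state fits, inverse-variance combined over four replicates. Fitted temperatures were raised by 9.35 °C to match UV melts.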

[2] = melting temperature; fluorescence melt of hairpins on a sequencing array, two-state fit, raised by 9.35 °C to match UV melts; settings: sodium 0.088 M
Method in brief: as §1

| Sequence | folding enthalpy [1] [kcal/mol] | Tm [2] [°C] |
| --- | --- | --- |
| GTTGGCGCGAAAGCGAAC (((..(((....)))))) | -12.9 | 45.9 |
| GTTGGCGGAAACGTCAGC (.((.((....)).)).) | -21.6 | 42.3 |
| GTTGGCTCGAAAGAGAAC (((..(((....)))))) | -17.1 | 34.9 |
| GTTGGGGGAAACTCCAAC (((((.(....).))))) | -41.2 | 50.4 |
| GTTGGGGGAAACTCCGAC ((.((.(....).)).)) | -25.9 | 41.6 |
| GTTGGGTCGAAAGACAAC (((..(((....)))))) | -18.2 | 38.1 |
| GTTGGTGGAAACACCAGC (.(((((....))))).) | -21.5 | 50.6 |
| GTTGGTGGAAACACCGAC ((.((((....)))).)) | -39 | 53.4 |
| GTTGTAACGAAAGTTAAC (((..(((....)))))) | -26.1 | 37.9 |
| GTTGTAGGAAACTACGAC ((.((((....)))).)) | -26 | 45.8 |
| GTTGTAGGAAACTGCAAC ((((.((....)).)))) | -17.8 | 46.9 |
| GTTGTCGAAAGACCCAAC ((((((....)))..))) | -11.1 | 26.6 |
| GTTGTCGAAAGACGCAAC ((((((....)))..))) | -9.32 | 31.9 |
| GTTGTCGGAAACGACAGC (.(((((....))))).) | -24 | 55.7 |
| GTTGTCGGAAACGACGAC ((.((((....)))).)) | -24.8 | 55.1 |
| GTTGTGCGAAAGCAAAAC (((.(((....))).))) | -24 | 48.7 |
| GTTGTGGGAAACCACAGC (.(((((....))))).) | -20 | 49.7 |
| GTTGTGGGAAACCGCAAC ((((.((....)).)))) | -43 | 53.8 |
| GTTGTGGGAAACTACAGC (.(((.(....).))).) | -16.8 | 32 |
| GTTGTGGGAAACTACGAC ((.((.(....).)).)) | -14.3 | 33.8 |
| GTTGTGGGAAACTGCAAC ((((..(....)..)))) | -12.7 | 39.3 |
| GTTGTTACGAAAGTAAAC (((..(((....)))))) | -27.2 | 44.2 |
| GTTGTTCGAAAGAAGAAC (((.(((....))).))) | -27.6 | 43.3 |
| GTTTACCCGAAAGGGAAC (((..(((....)))))) | -9.41 | 26.8 |

| Sequence | folding enthalpy [1] [kcal/mol] | Tm [2] [°C] |
| --- | --- | --- |
| GTTTACCGAAAGGTTAAC (((.(((....))).))) | -24.9 | 43.7 |
| GTTTACGAAAGTACAAC ((((((....))).))) | -11.9 | 30.4 |
| GTTTAGCGAAAGCTGAAC (((.(((....))).))) | -30.4 | 51.3 |
| GTTTAGGGAAACTTAAAC (((((.(....).))))) | -15.4 | 35.5 |
| GTTTATCGAAAGATCAAC (((.(((....))).))) | -22.1 | 34.6 |
| GTTTCACGAAAGTGTAAC (((.(((....))).))) | -24.6 | 44.7 |
| GTTTCAGGAAACCGAAAC (((((.(....).))))) | -30 | 37.4 |
| GTTTCCGAAAGGAAAAC ((((((....))).))) | -16.1 | 45.1 |
| GTTTCCGAAAGGAAAC ((((((....)))))) | -41.3 | 67.8 |
| GTTTCCGAAAGGACAAC ((((((....))).))) | -16.6 | 39.6 |
| GTTTCCGAAAGGAGAAC ((((((....))).))) | -16.5 | 34.7 |
| GTTTCCGAAAGGATAAC ((((((....))).))) | -19.8 | 37.6 |
| GTTTCGACGAAAGTCAAC (((..(((....)))))) | -9.58 | 22.9 |
| GTTTCGGGAAACCAAAAC ((((.((....)).)))) | -19.6 | 35.1 |
| GTTTCGGGAAACCGGAAC (((.(((....))).))) | -35.2 | 49.6 |
| GTTTCGGGAAACTGAAGC (.(((.(....).))).) | -11.2 | 37.9 |
| GTTTGACGAAAGTCGAAC (((.(((....))).))) | -35 | 57.8 |
| GTTTGAGGAAACCCAAAC (((((.(....).))))) | -30.3 | 36.8 |
| GTTTGAGGAAACTCAGAC ((.((((....)))).)) | -23.4 | 39 |
| GTTTGAGGAAACTTAGAC ((.(.((....)).).)) | -13.5 | 32.3 |
| GTTTGCACGAAAGTGAAC (((..(((....)))))) | -13.9 | 31.2 |
| GTTTGCCGAAAGGCCAAC (((.(((....))).))) | -20.9 | 41.5 |
| GTTTGCGAAAGCAATAAC ((((((....)))..))) | -12.6 | 34.5 |
| GTTTGCGAAAGCAGAAC ((((((....))).))) | -13.7 | 44.5 |

| Sequence | folding enthalpy [1] [kcal/mol] | Tm [2] [°C] |
| --- | --- | --- |
| GTTTGCGAAAGCATCAAC ((((((....)))..))) | -8.63 | 27.2 |
| GTTTGCGAAAGCATTAAC ((((((....)))..))) | -12.2 | 27.3 |
| GTTTGGCGAAAGCCCAAC (((.(((....))).))) | -19.1 | 39.1 |
| GTTTGGGGAAACCCAGAC ((.((((....)))).)) | -26.4 | 44.8 |
| GTTTGGGGAAACTCAAAC (((((.(....).))))) | -31.7 | 43.9 |
| GTTTGGGGAAACTCGAAC (((.(.(....).).))) | -17.6 | 30.8 |
| GTTTGTCGAAAGACGAAC (((.(((....))).))) | -39 | 53.1 |
| GTTTGTGGAAACACAAAC (((((((....))))))) | -46.4 | 58.4 |
| GTTTGTGGAAACGCAAAC (((((.(....).))))) | -36.2 | 48.4 |
| GTTTTAACGAAAGTTAAC (((..(((....)))))) | -14.7 | 27 |
| GTTTTATCGAAAGATAAC (((..(((....)))))) | -11.4 | 29.8 |
| GTTTTCCCGAAAGGGAAC (((..(((....)))))) | -10.7 | 36.5 |
| GTTTTCGAAAGAAACAAC ((((((....)))..))) | -11.7 | 26.6 |
| GTTTTCGAAAGAACAAC ((((((....))).))) | -12.2 | 30.5 |
| GTTTTCGAAAGAATAAC ((((((....))).))) | -12.9 | 31.2 |
| GTTTTCGCGAAAGCGAAC (((..(((....)))))) | -8.54 | 40.1 |
| GTTTTCGGAAACGAAAGC (.(((((....))))).) | -25.9 | 44.4 |
| GTTTTGCCGAAAGGCAAC (((..(((....)))))) | -8.44 | 36 |
| GTTTTGCGAAAGCAAAC (((.(((....)))))) | -13.8 | 46.1 |
| GTTTTGGAAACAAAAC ((((((....)))))) | -31.6 | 49.3 |
| GTTTTGGGAAACCAAAAC (((((((....))))))) | -43.5 | 57.5 |
| GTTTTTCCGAAAGGAAAC (((..(((....)))))) | -13.4 | 35.1 |
| GTTTTTGGAAACAAGAAC (((.(((....))).))) | -19.6 | 32.7 |
| TAAGCGAAAGCTTA (((((....))))) | -15 | 54.5 |

| Sequence | folding enthalpy [1] [kcal/mol] | Tm [2] [°C] |
| --- | --- | --- |
| TACTGGAAACAGTA (((((....))))) | -15.8 | 36.8 |
| TAGGTGAAAACCTA (((((....))))) | -15.4 | 41.1 |
| TCAATGAAAATTGA (((((....))))) | -9.78 | 25 |
| TCAGGGAAACCTGA (((((....))))) | -22.8 | 41.8 |
| TCCAAGAAATTGGA (((((....))))) | -10.5 | 31.2 |
| TCCATGAAAATGGA (((((....))))) | -17.1 | 42.2 |
| TCCCTGAAAAGGGA (((((....))))) | -15.6 | 48.3 |
| TCGGGGAAACCCGA (((((....))))) | -22.8 | 53.3 |
| TGACAGAAATGTCA (((((....))))) | -20.1 | 42.1 |
| TGAGCGAAAGCTCA (((((....))))) | -12.8 | 67.6 |
| TGATTGAAAAATCA (((((....))))) | -10.1 | 27.4 |
| TGCCAGAAATGGCA (((((....))))) | -16.5 | 55.1 |
| TGCGAGAAATCGCA (((((....))))) | -18.2 | 54.3 |
| TGCTAGAAATAGCA (((((....))))) | -14.6 | 41.2 |
| TGGAGGAAACTCCA (((((....))))) | -17.4 | 46 |
| TGGCTGAAAAGCCA (((((....))))) | -18.4 | 57.9 |
| TGGGGGAAACCCCA (((((....))))) | -17.2 | 53.5 |
| TGGTTGAAAAACCA (((((....))))) | -15.1 | 47 |
| TGTACGAAAGTACA (((((....))))) | -14.6 | 54.7 |
| TTAACGAAAGTTAA (((((....))))) | -14 | 41.1 |
| TTCCAGAAATGGAA (((((....))))) | -9.36 | 31 |
